The record followed here is ChEMBL document CHEMBL3826882, “Discovery of 1-((2R,4aR,6R,7R,7aR)-2-Isopropoxy-2-oxidodihydro-4H,6H-spiro[furo[3,2-d][1,3,2]dioxaphosphinine-7,2'-oxetan]-6-yl)pyrimidine-2,4(1H,3H)-dione (JNJ-54257099), a 3'-5'-Cyclic Phosphate Ester Prodrug of 2'-Deoxy-2'-Spirooxetane Uridine Triphosphate Useful for HCV Inhibition” (J Med Chem, 2016).

A word on the Tmax: it is the time from dosing to the highest level. The term half-life denotes the time in which the quantity being followed falls by half. High values mean slow loss, low ones fast loss. By Cmax is commonly meant the peak of the concentration-time curve. The AUC(0-t) is the area under the concentration-time curve up to a stated or last time point. Read a high AUC(0-t) as high exposure.

Data set [1] relates to Hepatocyte. Put plainly: Prodrug conversion in human primary hepatocytes assessed as 2'-deoxy-2'-spirooxetane uridine triphosphate level per million cells at 62.5 uM after 4 hrs using radiolabelled compound by LC-MS/MS analysis. The data set is classed as ADME, cell-based. A digest of the protocol:
(§1)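 Study A: fresh primary hepatocyte cultures from mouse, rat, dog and human incubated with tritiated prodrug at 2 or 62.5 µM for 4 or 24 h. Triphosphate in cell lysates reported as pmol/million hepatocytes. Duplicate or single measurements.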

For data set [2], the system named is Hepatocyte. The data set is described as follows: Prodrug conversion in human primary hepatocytes assessed as 2'-deoxy-2'-spirooxetane uridine triphosphate level per million cells at 62.5 uM after 24 hrs using radiolabelled compound by LC-MS/MS analysis. Format: ADME, cell-based. In short, it runs like this:
as §1

Data set [3] has as its system Hepatocyte. Put plainly: Drug metabolism in human primary hepatocyte supernatant assessed as 1-((4R,5R,7R,8R)-8-hydroxy-7-(hydroxymethyl)-1,6-dioxaspiro[3.4]octan-5-yl)pyrimidine-2,4(1H,3H)-dione formation at 2 to 62.5 uM after 4 to 24 hrs using radiolabeled compound by HPLC analysis. Format: ADME, cell-based. Particulars: hepatocytes. A digest of the protocol: (§2)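 Fresh primary hepatocyte cultures incubated with tritiated prodrug (5'-[3H]) at 2 and 62.5 µM for 4 and 24 h. Supernatants taken after protein precipitation and profiled by HPLC with radioactivity detection. Cell lysates profiled for metabolites by radio-LC. Cyclic monophosphate also measured by LC/MS/MS.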

Data set [4] concerns Hepatocyte. Put plainly: Drug metabolism in mouse primary hepatocyte supernatant assessed as 1-((4R,5R,7R,8R)-8-hydroxy-7-(hydroxymethyl)-1,6-dioxaspiro[3.4]octan-5-yl)pyrimidine-2,4(1H,3H)-dione formation at 2 to 62.5 uM after 4 to 24 hrs using radiolabeled compound by HPLC analysis. The data set is classed as ADME, cell-based. The conditions noted are these: hepatocytes. A digest of the protocol:
as §2

In data set [5] the test system is Hepatitis C virus. The data set is described as follows: Antiviral activity against HCV genotype 1a infected in homozygous cDNA-uPA chimeric SCID mouse bearing humanized hepatocytes assessed as change in HCV RNA level in serum at 50 mg/kg, po bid administered through gavage for 7 days by RT-PCR method. Format: functional, Hepacivirus hominis, subtype 1a, Hepatocyte. In short, it runs like this:
(§3)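 Male chimeric SCID cDNA-uPA+/+ mice with human hepatocyte liver (≥70% replacement by blood human albumin) and serum HCV RNA >1.0×10^6 copies/mL the week before dosing. Oral gavage for 7 days in 20% HP-β-CD, 50-200 mg/kg QD or BID. Serum sampled pre-dose on days 1, 2, 3, 5 and 7. Real-time PCR; mean change in log10 copies/mL, day 7 vs day 1 pre-dose.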

In data set [6] the test system is Hepatitis C virus. The data set is described as follows: Antiviral activity against HCV genotype 1a infected in homozygous cDNA-uPA chimeric SCID mouse bearing humanized hepatocytes assessed as change in HCV RNA level in serum at 100 mg/kg, po bid administered through gavage for 7 days by RT-PCR method. Format: functional, Hepacivirus hominis, subtype 1a, Hepatocyte. In short, it runs like this:
as §3

Data set [7] deals with Hepatitis C virus. The data set is described as follows: Antiviral activity against HCV genotype 3a infected in homozygous cDNA-uPA chimeric SCID mouse bearing humanized hepatocytes assessed as change in HCV RNA level in serum at 100 mg/kg, po bid administered through gavage for 7 days by RT-PCR method. The data set is classed as functional, Hepacivirus hominis, Hepatocyte. In short, it runs like this:
as §3

Data set [8] has as its system Hepatitis C virus. The data set is described as follows: Antiviral activity against HCV genotype 3a infected in homozygous cDNA-uPA chimeric SCID mouse bearing humanized hepatocytes assessed as reduction in HCV RNA level in serum administered through oral gavage once daily for 7 days by RT-PCR method. The data set is classed as functional, organism-based. The conditions noted are these: Hepacivirus hominis, Hepatocyte. In short, it runs like this: as §3

Data set [9] has as its system Hepatocyte. The data set is described as follows: Prodrug conversion in rat cryopreserved hepatocytes assessed as 2'-deoxy-2'-spirooxetane uridine triphosphate level per million cells at 10 uM after 8 hrs by LC-MS/MS analysis. The data set is classed as ADME, cell-based. In short, it runs like this: (§4)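 Plated cryopreserved hepatocytes (study B) incubated with 10 µM unlabeled prodrug for 2, 8 or 24 h. Triphosphate measured in cell lysates and expressed as pmol/million hepatocytes. Quantification limit 2 ng/10^6 cells.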

The test system of data set [10] is Hepatocyte. Put plainly: Prodrug conversion in human cryopreserved hepatocytes assessed as 2'-deoxy-2'-spirooxetane uridine triphosphate level per million cells at 10 uM after 24 hrs by LC-MS/MS analysis. The data set is classed as ADME, cell-based. In short, it runs like this:
as §4

Data set [11] concerns Hepatocyte. Put plainly: Prodrug conversion in human primary hepatocytes assessed as 2'-deoxy-2'-spirooxetane uridine triphosphate formation measured at 8 hrs by LC-MS/MS analysis. The data set is classed as ADME, cell-based. In short, it runs like this:
(§5)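 Hepatocyte primary cultures followed over time for triphosphate formation in cell lysates: rat and mouse up to 24 h, human up to 96 h.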

For data set [12], the system named is Hepatocyte. Put plainly: Prodrug conversion in human primary hepatocytes assessed as 2'-deoxy-2'-spirooxetane uridine triphosphate formation measured at 48 to 96 hrs by LC-MS/MS analysis. The data set is classed as ADME, cell-based. In short, it runs like this: as §5
Data set [13] has as its system Hepatocyte. The data set is described as follows: Drug metabolism in human hepatocytes assessed as ((4R,5R,7R,8R)-5-(2,4-dioxo-3,4-dihydropyrimidin-1(2H)-yl)-8-hydroxy-1,6-dioxaspiro[3.4]octan-7-yl)methyl dihydrogen phosphate formation in presence of CYP3A4 inhibitor ritonavir by LC-MS/MS analysis. Format: ADME, cell-based.
The test system of data set [14] is Hepatocyte. Put plainly: Drug level in human hepatocytes in presence of pan-CYP inhibitor 1-ABT by LC-MS/MS analysis. Format: ADME, cell-based.
Data set [15] deals with Hepatocyte. The data set is described as follows: Drug metabolism in human hepatocytes assessed as ((4R,5R,7R,8R)-5-(2,4-dioxo-3,4-dihydropyrimidin-1(2H)-yl)-8-hydroxy-1,6-dioxaspiro[3.4]octan-7-yl)methyl dihydrogen phosphate formation in presence of PDE5 inhibitor sildenafil by LC-MS/MS analysis. Format: ADME, cell-based.
Data set [16] can be described thus: Stability in human HuH7 cells assessed as parent compound level at 100 uM incubated for 96 hrs by LC-MS analysis. Particulars: huh-7, 96 h; call rule not given here. The data set is classed as ADME, cell-based. A digest of the protocol: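 Huh-7 replicon-containing cells incubated 96h with prodrug at 100µM; cell lysates analysed by LC-MS for triphosphate and remaining unmetabolised prodrug.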

Data set [17] concerns Plasma. Put plainly: Tlast in mouse plasma at 50 mg/kg, po. Format: ADME, organism-based. Particulars: in vivo. A digest of the protocol: (§6)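 Single oral dose of 50 mg/kg formulated in 20% HP-β-cyclodextrin. Prodrug and its triphosphate were measured in plasma and liver (ng/mL or ng/g) over time, and Cmax, tmax, AUC, tlast and t1/2 were derived. For some analytes, data from two independent studies are reported.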

Data set [18] concerns Liver. Put plainly: AUC (0 to last) in mouse liver at 50 mg/kg, po. Particulars: in vivo. The data set is classed as ADME, organism-based. A digest of the protocol: (§7)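 Oral dose 50 mg/kg, formulated in 20% HP-β-cyclodextrin. Prodrug and triphosphate were measured in plasma and liver (ng/mL or ng/g). Parameters derived were Cmax, tmax, AUC0-last, AUC0-inf and t1/2. Some prodrug data come from two independent studies.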

Data set [19] concerns Liver. Put plainly: AUC (0 to infinity) in mouse liver at 50 mg/kg, po. Format: ADME, organism-based. The arrangement: dose 50 mg/kg, route oral, time infinity. Particulars: in vivo. A digest of the protocol: as §7
Data set [20] concerns Liver. Put plainly: Tmax in mouse liver assessed as 2'-deoxy-2'-spirooxetane uridine triphosphate at 50 mg/kg, po. The data set is classed as ADME, organism-based. Particulars: in vivo. In short, it runs like this: as §6
A short description of data set [21]: Half life in rat liver at 50 mg/kg, po. The data set is classed as ADME, organism-based. In short, it runs like this:
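Single oral dose of 50 mg/kg in 20% HP-β-cyclodextrin. Prodrug and triphosphate measured in plasma and liver over time (tlast 6–30 h). Half-life, Cmax, tmax and AUC0-last derived; liver/plasma ratio taken from AUC0-last. Prodrug data pooled from two independent studies.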

In data set [22] the test system is Liver. Put plainly: Tmax in rat liver assessed as 2'-deoxy-2'-spirooxetane uridine triphosphate at 50 mg/kg, po. Particulars: in vivo. The data set is classed as ADME, organism-based. A digest of the protocol:
as §6

The subject of data set [23] is Liver. Put plainly: Tlast in rat liver assessed as 2'-deoxy-2'-spirooxetane uridine triphosphate at 50 mg/kg, po. The data set is classed as ADME, organism-based. The conditions noted are these: in vivo. A digest of the protocol: as §6
Data set [24] can be described thus: Cmax in dog plasma at 50 mg/kg, po. The data set is classed as ADME, organism-based, Canis lupus familiaris. Details: dose 50 mg/kg, route oral.
Data set [25] is described as follows: AUC (0 to last) in dog plasma at 50 mg/kg, po. The data set is classed as ADME, organism-based, Canis lupus familiaris. Details: dose 50 mg/kg, route oral, time 0 - last. A digest of the protocol:
as §7

The test system of data set [26] is Liver. The data set is described as follows: Tlast in dog liver at 50 mg/kg, po. The conditions noted are these: in vivo. Format: ADME, organism-based, Canis lupus familiaris. A digest of the protocol: as §6

As to `[3H]C1O[P@](=O)(OC(C)C)O[C@@H]2[C@@H]1O[C@@H](n1ccc(=O)[nH]c1=O)[C@@]21CCO1` (stereo partly specified), the Drug metabolism in data set [1] is listed as 0.24 pmol; in data set [2], 0.38 pmol; in data set [3], “metabolite_detected”; in [4] it was “metabolite_detected”.
Consider `CC(C)O[P@@]1(=O)OC[C@H]2O[C@@H](n3ccc(=O)[nH]c3=O)[C@@]3(CCO3)[C@@H]2O1`, for which the Activity in data set [5] was -0.45; in data set [6], -1.17; in [7], -1.08; in data set [8], “Dose-dependent effect”. Further, the Drug metabolism in data set [9] was 0.308 pmol; in [10] it was 0.151 pmol; in data set [11], “metabolite_detected”; in data set [12] it was “metabolite_detected”; in data set [13], “metabolite_notdetected”; in data set [15], “metabolite_notdetected”. Also, the Drug uptake result in [14] is reported as “Active”. For the same compound, in data set [16], the Stability result is on record as “Stable”. In addition, the values for the Tlast in [17], in data set [23] and in data set [26] were 24 h, 30 h and 24 h, respectively. The AUClast in data set [18] is 1456 ng·h/g. In data set [19], this compound came in with an AUC of 1706 ng·h/g. Moreover, the Tmax was determined as 2 h in data set [20] and 4 h in [22]. Moreover, the half-life in data set [21] is 5.3 h. In data set [24], this compound gave a Cmax of 4650 ng/mL. For the same compound, the AUC(0-t) in [25] was determined as 25600 ng·h/mL.
